Peptide text beside a SMILES is read from it. * marks the point of attachment. Dansyl = CN(C)c1cccc2c(S(=O)(=O)*)cccc12
Tests used:
Tiam2 PDZ domain = target: T1, Tiam2 PDZ domain (Mus musculus, UniProt Q6ZPF3); experiment: Equilibrium fluorescence anisotropy binding of dansylated peptides
T1 sequence (Q6ZPF3 908-997 limits assumed): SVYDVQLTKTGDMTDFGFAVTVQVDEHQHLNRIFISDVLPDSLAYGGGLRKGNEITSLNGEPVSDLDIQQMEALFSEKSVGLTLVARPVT
How it was run: (§1)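 Purified PDZ domains were titrated from a 1.5 mM stock into 1 μM N-terminally dansylated peptide at 25 °C in a stirred cuvette. Proteins were expressed in E. coli BL21(DE3), purified by Ni-chelate and size-exclusion chromatography, and His6-tag cleaved by TEV; Tiam2 is mouse residues 809–994; mutants made by site-directed mutagenesis. Anisotropy ex 340/em 550 nm, buffer-blank corrected. Kd from hyperbolic fit, mean of ≥3 independent runs; ΔG = RT ln Kd (298.15 K).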

[1] = target: Tiam1 PDZ domain (wild-type) (Homo sapiens, UniProt Q13009); experiment: as above
How it was run: as §1

Tiam1 PDZ domain (wild-type), sequence (Q13009 841-930 limits assumed): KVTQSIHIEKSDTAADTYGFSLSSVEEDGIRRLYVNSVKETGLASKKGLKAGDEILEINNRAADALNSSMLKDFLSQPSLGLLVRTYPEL

Row | Compound | Kd (Tiam2 PDZ domain) [µM] | Kd [1] [µM]
1 | C[C@H](NC(=O)[C@H](CCCNC(=N)N)NC(=O)[C@H](Cc1ccc(O)cc1)NC(=O)[C@H](CCCNC(=N)N)NC(=O)[C@H](Cc1ccc(O)cc1)NC(=O)[C@H](C)NC(=O)[C@H](C)NC(=O)[C@H](Cc1ccc(O)cc1)NS(=O)(=O)c1cccc2c(N(C)C)cccc12)C(=O)O [Tiam1 peptide 1 (Group I)] (Dansyl-YAAYRYRA-OH) | 22.5 ± 1.1 | > 250
2 | CC[C@H](C)[C@H](NC(=O)[C@H](CC(C)C)NC(=O)[C@H](C)NC(=O)[C@H](C)NC(=O)[C@H](Cc1ccc(O)cc1)NS(=O)(=O)c1cccc2c(N(C)C)cccc12)C(=O)N[C@@H](Cc1c[nH]cn1)C(=O)N[C@@H](CCCCN)C(=O)N[C@@H](Cc1ccccc1)C(=O)O [Tiam2 peptide 3 (Group II)] (Dansyl-YAALIHKF-OH) | 28.7 ± 4.9 | > 250
3 | CC(C)[C@H](NC(=O)[C@H](Cc1ccc(O)cc1)NC(=O)[C@@H](NC(=O)[C@H](CCCNC(=N)N)NC(=O)[C@H](CCCCN)NC(=O)[C@H](C)NC(=O)[C@H](C)NC(=O)[C@H](Cc1ccc(O)cc1)NS(=O)(=O)c1cccc2c(N(C)C)cccc12)[C@@H](C)O)C(=O)O [Tiam2 peptide 1 (Group I)] (Dansyl-YAAKRTYV-OH) | 77.6 ± 2.4 | > 250
4 | C[C@H](NC(=O)[C@H](C)NC(=O)[C@H](Cc1ccc(O)cc1)NS(=O)(=O)c1cccc2c(N(C)C)cccc12)C(=O)NCC(=O)N[C@@H](CCCNC(=N)N)C(=O)N[C@@H](CCCCN)C(=O)N[C@@H](Cc1c[nH]cn1)C(=O)N[C@@H](Cc1ccccc1)C(=O)O [Tiam2 peptide 2 (Group II)] (Dansyl-YAAGRKHF-OH) | 9.9 ± 2.2 | > 250
5 | C[C@H](NC(=O)[C@H](C)NC(=O)[C@H](Cc1ccc(O)cc1)NS(=O)(=O)c1cccc2c(N(C)C)cccc12)C(=O)N[C@@H](CCCCN)C(=O)N[C@@H](C)C(=O)N[C@@H](Cc1ccccc1)C(=O)N[C@@H](CCCNC(=N)N)C(=O)N[C@@H](Cc1ccccc1)C(=O)O [Tiam1 peptide 3 (Group II)] (Dansyl-YAAKAFRF-OH) | 7.7 ± 1.3 | 200 ± 50

From publication PMC3059893 (Biochemistry, 2011)
